Tests used:
Type in all cases: functional
MDA-MB-435 = assay: Anticancer activity against human MDA-MB-435 cells after 48 hrs by sulforhodamine B assay; settings: MDA-MB-435, 48 h
Outline: (§1)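 Full 60-cell-line panel, compounds tested over a five-log dose range. Cells are preincubated on microtiter plates, the agent is added, and cultures run 48 h. The end point is sulphorhodamine B protein staining. GI50 is taken as the concentration giving 50% growth inhibition relative to untreated control cells.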

NCI-H322M = assay: Anticancer activity against human NCI-H322M cells after 48 hrs by sulforhodamine B assay; outline: as §1
HCC 2998 = assay: Anticancer activity against human HCC2998 cells after 48 hrs by sulforhodamine B assay; settings: HCC 2998, 48 h; outline: as §1
K562 = assay: Anticancer activity against human K562 cells after 48 hrs by sulforhodamine B assay; settings: K562, 48 h; outline: as §1
SK-MEL-28 = assay: Anticancer activity against human SK-MEL-28 cells after 48 hrs by sulforhodamine B assay; settings: SK-MEL-28, 48 h; outline: as §1
MDA-MB-231 = assay: Anticancer activity against human MDA-MB-231 cells after 48 hrs by sulforhodamine B assay; settings: MDA-MB-231, 48 h; outline: as §1
SF-295 = assay: Anticancer activity against human SF295 cells after 48 hrs by sulforhodamine B assay; settings: SF-295, 48 h; outline: as §1
SNB-75 = assay: Anticancer activity against human SNB75 cells after 48 hrs by sulforhodamine B assay; settings: SNB-75, 48 h
Outline: (§2)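 Cells from the 60-line full panel are preincubated on microtiter plates, then treated across a five-log dose range for 48 h. Growth is read with the protein-binding dye sulforhodamine B. GI50 is the concentration giving 50% growth inhibition relative to untreated control cells.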

HL-60(TB) = assay: Anticancer activity against human HL-60(TB) cells after 48 hrs by sulforhodamine B assay; settings: HL-60, 48 h
Outline: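 Run within the full 60-cell-line panel across a five-log dose range. GI50 was taken as the concentration causing 50% growth inhibition relative to untreated control cells.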

DU-145 = assay: Anticancer activity against human DU145 cells after 48 hrs by sulforhodamine B assay; settings: DU-145, 48 h; outline: as §1
SR = assay: Anticancer activity against human SR cells after 48 hrs by sulforhodamine B assay; outline: as §2
OVCAR-4 = assay: Anticancer activity against human OVCAR4 cells after 48 hrs by sulforhodamine B assay; settings: OVCAR-4, 48 h; outline: as §1
SK-OV-3 = assay: Anticancer activity against human SKOV3 cells after 48 hrs by sulforhodamine B assay; settings: SK-OV-3, 48 h; outline: as §1
SF-268 [1] = assay: Anticancer activity against human SF268 cells assessed as cell growth at 100 uM after 48 hrs by sulforhodamine B assay relative to control; settings: SF-268, 48 h, read-out: Activity
Outline: (§3)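 Three-cell-line prescreen (NCI-H460 lung, MCF7 breast, SF 268 CNS), each preincubated on microtiter plates. The agent is added at a single concentration and cultures are incubated 48 h. Growth is read by sulphorhodamine B protein staining and reported as percent growth of treated versus untreated control cells; negative values indicate cell kill.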

NCI/ADR-RES = assay: Anticancer activity against human NCI/ADR-RES cells after 48 hrs by sulforhodamine B assay; outline: as §1
OVCAR-8 = assay: Anticancer activity against human OVCAR8 cells after 48 hrs by sulforhodamine B assay; settings: OVCAR-8, 48 h; outline: as §1
SNB-19 = assay: Anticancer activity against human SNB19 cells after 48 hrs by sulforhodamine B assay; settings: SNB-19, 48 h; outline: as §1
LOX IMVI = assay: Anticancer activity against human LOXIMVI cells after 48 hrs by sulforhodamine B assay; outline: as §1
Malme-3M = assay: Anticancer activity against human MALME-3M cells after 48 hrs by sulforhodamine B assay; outline: as §1
T47D = assay: Anticancer activity against human T47D cells after 48 hrs by sulforhodamine B assay; outline: as §2
NCI-H522 = assay: Anticancer activity against human NCI-H522 cells after 48 hrs by sulforhodamine B assay; settings: NCI-H522, 48 h; outline: as §1
NCI-H226 = assay: Anticancer activity against human NCI-H226 cells after 48 hrs by sulforhodamine B assay; settings: NCI-H226, 48 h; outline: as §1
CCRF-CEM = assay: Anticancer activity against human CCRF-CEM cells after 48 hrs by sulforhodamine B assay; outline: as §1
UO-31 = assay: Anticancer activity against human UO31 cells after 48 hrs by sulforhodamine B assay; settings: UO-31, 48 h; outline: as §2
NCI-H460 [2] = assay: Anticancer activity against human NCI-H460 cells after 48 hrs by sulforhodamine B assay; settings: NCI-H460, 48 h; outline: as §1
SF-268 [3] = assay: Anticancer activity against human SF268 cells after 48 hrs by sulforhodamine B assay; settings: SF-268, 48 h; outline: as §1
NCI-H460 [4] = assay: Anticancer activity against human NCI-H460 cells assessed as cell growth at 100 uM after 48 hrs by sulforhodamine B assay relative to control; settings: NCI-H460, 48 h, read-out: Activity; outline: as §3
A549 = assay: Anticancer activity against human A549 cells after 48 hrs by sulforhodamine B assay; settings: A549, 48 h; outline: as §1
OVCAR-5 = assay: Anticancer activity against human OVCAR5 cells after 48 hrs by sulforhodamine B assay; settings: OVCAR-5, 48 h; outline: as §1
UACC-62 = assay: Anticancer activity against human UACC62 cells after 48 hrs by sulforhodamine B assay; settings: UACC-62, 48 h; outline: as §2
OVCAR-3 = assay: Anticancer activity against human OVCAR-3 cells after 48 hrs by sulforhodamine B assay; settings: OVCAR-3, 48 h; outline: as §1
SN12C = assay: Anticancer activity against human SN12C cells after 48 hrs by sulforhodamine B assay; outline: as §1
HCT-15 = assay: Anticancer activity against human HCT15 cells after 48 hrs by sulforhodamine B assay; settings: HCT-15, 48 h; outline: as §1
TK-10 = assay: Anticancer activity against human TK10 cells after 48 hrs by sulforhodamine B assay; settings: TK-10, 48 h; outline: as §2
EKVX = assay: Anticancer activity against human EKVX cells after 48 hrs by sulforhodamine B assay; outline: as §1
ACHN = assay: Anticancer activity against human ACHN cells after 48 hrs by sulforhodamine B assay; outline: as §1
HT-29 = assay: Anticancer activity against human HT-29 cells after 48 hrs by sulforhodamine B assay; settings: HT-29, 48 h; outline: as §1
KM12 = assay: Anticancer activity against human KM12 cells after 48 hrs by sulforhodamine B assay; settings: KM12, 48 h; outline: as §1
MCF7 [5] = assay: Anticancer activity against human MCF7 cells assessed as cell growth at 100 uM after 48 hrs by sulforhodamine B assay relative to control; settings: MCF7, 48 h, read-out: Activity; outline: as §3
UACC-257 = assay: Anticancer activity against human UACC257 cells after 48 hrs by sulforhodamine B assay; settings: UACC-257, 48 h; outline: as §2
HOP-92 = assay: Anticancer activity against human HOP92 cells after 48 hrs by sulforhodamine B assay; settings: HOP-92, 48 h; outline: as §1
IGROV-1 = assay: Anticancer activity against human IGROV1 cells after 48 hrs by sulforhodamine B assay; settings: IGROV-1, 48 h; outline: as §1
SW-620 = assay: Anticancer activity against human SW620 cells after 48 hrs by sulforhodamine B assay; settings: SW-620, 48 h; outline: as §2
MCF7 [6] = assay: Anticancer activity against human MCF7 cells after 48 hrs by sulforhodamine B assay; settings: MCF7, 48 h; outline: as §1
[7] = Anticancer activity against human […] cells after 48 hrs by sulforhodamine B assay; outline: as §1
SF-539 = assay: Anticancer activity against human SF539 cells after 48 hrs by sulforhodamine B assay; settings: SF-539, 48 h; outline: as §1
PC-3 = assay: Anticancer activity against human PC3 cells after 48 hrs by sulforhodamine B assay; settings: PC-3, 48 h; outline: as §1
MOLT-4 = assay: Anticancer activity against human MOLT4 cells after 48 hrs by sulforhodamine B assay; settings: MOLT-4, 48 h; outline: as §1
U-251 = assay: Anticancer activity against human U251 cells after 48 hrs by sulforhodamine B assay; settings: U-251, 48 h; outline: as §2
[8] = Anticancer activity against human Hs 578T cells after 48 hrs by sulforhodamine B assay; outline: as §1
CAKI-1 = assay: Anticancer activity against human Caki1 cells after 48 hrs by sulforhodamine B assay; settings: CAKI-1, 48 h; outline: as §1
NCI-H23 = assay: Anticancer activity against human NCI-H23 cells after 48 hrs by sulforhodamine B assay; settings: NCI-H23, 48 h; outline: as §1
COLO 205 = assay: Anticancer activity against human COLO205 cells after 48 hrs by sulforhodamine B assay; settings: COLO 205, 48 h; outline: as §1
RXF 393 = assay: Anticancer activity against human RXF393 cells after 48 hrs by sulforhodamine B assay; settings: RXF 393, 48 h; outline: as §1

Fc1cc(C2=Nn3c(nnc3-c3cc(F)c(Cl)cc3Cl)SC2)c(Cl)cc1Cl
GI50 (MDA-MB-435): 27.8 µM
GI50 (NCI-H322M): 29.1 µM
GI50 (HCC 2998): 31.6 µM
GI50 (K562): 17.8 µM
GI50 (SK-MEL-28): 21.5 µM
GI50 (MDA-MB-231): 13.4 µM
GI50 (SF-295): 20.3 µM
GI50 (SNB-75): 26.2 µM
GI50 (HL-60(TB)): 80.4 µM
GI50 (DU-145): 36.6 µM
GI50 (SR): 25.4 µM
GI50 (OVCAR-4): 34.5 µM
GI50 (SK-OV-3): 29.2 µM
growth at 100 µM (SF-268 [1]): 26%
GI50 (NCI/ADR-RES): 27.4 µM
GI50 (OVCAR-8): 26 µM
GI50 (SNB-19): 22.7 µM
GI50 (LOX IMVI): 21.6 µM
GI50 (Malme-3M): 28.4 µM
GI50 (T47D): 4.93 µM
GI50 (NCI-H522): 24.2 µM
GI50 (NCI-H226): 14.9 µM
GI50 (CCRF-CEM): 22 µM
GI50 (UO-31): 31.3 µM
GI50 (NCI-H460 [2]): 17.6 µM
GI50 (SF-268 [3]): 18.5 µM
growth at 100 µM (NCI-H460 [4]): 6%
GI50 (A549): 23.7 µM
GI50 (OVCAR-5): 56.8 µM
GI50 (UACC-62): 13.3 µM
GI50 (OVCAR-3): 11.5 µM
GI50 (SN12C): 18.4 µM
GI50 (HCT-15): 20.2 µM
GI50 (TK-10): 37.4 µM
GI50 (EKVX): 24.6 µM
GI50 (ACHN): 26.6 µM
GI50 (HT-29): 20.1 µM
GI50 (KM12): 28.5 µM
growth at 100 µM (MCF7 [5]): 44%
GI50 (UACC-257): 30.2 µM
GI50 (HOP-92): 11.3 µM
GI50 (IGROV-1): 29.8 µM
GI50 (SW-620): 22.6 µM
GI50 (MCF7 [6]): 16.8 µM
GI50 [7]: 6 µM
GI50 (SF-539): 18.9 µM
GI50 (PC-3): 16.9 µM
GI50 (MOLT-4): 16.9 µM
GI50 (U-251): 20.4 µM
GI50 [8]: 21.9 µM
GI50 (CAKI-1): 20.6 µM
GI50 (NCI-H23): 21.8 µM
GI50 (COLO 205): 19 µM
GI50 (RXF 393): 23.2 µM

Source: ChEMBL document CHEMBL1154616, “Synthesis and antitumor activity studies of some new fused 1,2,4-triazole derivatives carrying 2,4-dichloro-5-fluorophenyl moiety” (Eur J Med Chem, 2009)
